Experimental data from ChEMBL document CHEMBL4371071, “Muscarinic agonist, (±)-quinuclidin-3-yl-(4-fluorophenethyl)(phenyl)carbamate: High affinity, but low subtype selectivity for human M1 - M5 muscarinic acetylcholine receptors” (Bioorg Med Chem Lett, 2019).

Tests used:
[1] = target: T1, Muscarinic acetylcholine receptor M2 (Homo sapiens, UniProt P08172); assay: Displacement of [3H]NMS from human M2 AChR expressed in CHO cell membranes after 1 to 2 hrs by liquid scintillation spectrometry method
T1 sequence (P08172 whole entry): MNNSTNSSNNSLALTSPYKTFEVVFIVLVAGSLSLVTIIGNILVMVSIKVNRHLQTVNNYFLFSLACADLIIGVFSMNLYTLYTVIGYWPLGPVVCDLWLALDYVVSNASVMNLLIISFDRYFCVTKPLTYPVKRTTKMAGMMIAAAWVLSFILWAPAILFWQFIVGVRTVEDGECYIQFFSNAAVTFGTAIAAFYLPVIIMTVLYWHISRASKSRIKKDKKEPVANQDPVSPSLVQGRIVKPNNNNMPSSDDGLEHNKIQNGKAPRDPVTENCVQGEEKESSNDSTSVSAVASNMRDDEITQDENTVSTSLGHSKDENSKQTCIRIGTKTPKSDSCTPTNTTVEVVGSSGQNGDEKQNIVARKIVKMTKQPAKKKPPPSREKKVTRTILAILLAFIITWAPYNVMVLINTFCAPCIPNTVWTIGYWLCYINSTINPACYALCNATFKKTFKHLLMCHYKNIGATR
Procedure, shortened: (§1)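 CHO membranes expressing the human subtype (20 µg protein/well) with 0.3 nM [3H]NMS and analog (1 nM–100 µM) in 50 mM Tris-HCl pH 7.4, 2 h at 25 °C. […] Filtered on GF/B, washed, counted by scintillation. IC50 taken from curves to give Ki; three independent experiments in duplicate.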

[2] = target: T2, Muscarinic acetylcholine receptor M5 (Homo sapiens, UniProt P08912); assay: Displacement of [3H]NMS from human M5 AChR expressed in CHO cell membranes after 1 to 2 hrs by liquid scintillation spectrometry method
T2 sequence (P08912 whole entry): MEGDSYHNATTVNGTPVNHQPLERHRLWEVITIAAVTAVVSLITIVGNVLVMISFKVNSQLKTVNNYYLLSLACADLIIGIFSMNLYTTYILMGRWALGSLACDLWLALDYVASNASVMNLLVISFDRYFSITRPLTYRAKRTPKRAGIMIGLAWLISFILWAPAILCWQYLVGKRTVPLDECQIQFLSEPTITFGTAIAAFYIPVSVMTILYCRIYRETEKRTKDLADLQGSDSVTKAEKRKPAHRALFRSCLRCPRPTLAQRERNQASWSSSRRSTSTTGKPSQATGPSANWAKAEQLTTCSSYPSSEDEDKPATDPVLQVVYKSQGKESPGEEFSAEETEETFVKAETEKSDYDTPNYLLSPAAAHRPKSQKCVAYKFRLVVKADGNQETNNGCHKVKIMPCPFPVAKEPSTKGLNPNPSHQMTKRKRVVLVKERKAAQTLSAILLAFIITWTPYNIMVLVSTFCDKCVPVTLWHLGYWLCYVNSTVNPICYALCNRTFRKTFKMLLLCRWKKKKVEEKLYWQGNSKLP
Procedure, shortened: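 CHO membranes expressing human M5 (10 µg protein/well) with 0.3 nM [3H]NMS and analog (1 nM–100 µM) in 50 mM Tris-HCl pH 7.4, 2 h at 25 °C. Filtered on GF/B, counted by scintillation. IC50 converted to Ki; three independent experiments in duplicate.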

[3] = target: T3, Muscarinic acetylcholine receptor M5 (Homo sapiens) (UniProt P08912); assay: Displacement of [3H]NMS from human M5 AChR expressed in CHO cell membranes at 100 uM after 1 to 2 hrs by liquid scintillation spectrometry method relative to control
T3 sequence (whole entry): T2 sequence (P08912 whole entry)
Procedure, shortened: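 CHO membranes expressing human M5 (10 µg protein/well) with 0.3 nM [3H]NMS and analog (1 nM–100 µM) in 50 mM Tris-HCl pH 7.4, 2 h at 25 °C. […] Filtered on GF/B, counted by scintillation. IC50 converted to Ki; three independent experiments in duplicate.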

Homo sapiens [4] = species: Homo sapiens; assay: Selectivity ratio of Ki for displacement of [3H]NMS from human M1 AChR expressed in CHO cell membranes to Ki for displacement of [3H]NMS from human M5 AChR expressed in CHO cell membranes
Homo sapiens [5] = species: Homo sapiens; assay: Selectivity ratio of Ki for displacement of [3H]NMS from human M2 AChR expressed in CHO cell membranes to Ki for displacement of [3H]NMS from human M3 AChR expressed in CHO cell membranes
[6] = target: T4, Muscarinic acetylcholine receptor M4 (Homo sapiens) (UniProt P08173); assay: Displacement of [3H]NMS from human M4 AChR expressed in CHO cell membranes at 100 uM after 1 to 2 hrs by liquid scintillation spectrometry method relative to control; procedure, shortened: as §1
T4 sequence (whole entry): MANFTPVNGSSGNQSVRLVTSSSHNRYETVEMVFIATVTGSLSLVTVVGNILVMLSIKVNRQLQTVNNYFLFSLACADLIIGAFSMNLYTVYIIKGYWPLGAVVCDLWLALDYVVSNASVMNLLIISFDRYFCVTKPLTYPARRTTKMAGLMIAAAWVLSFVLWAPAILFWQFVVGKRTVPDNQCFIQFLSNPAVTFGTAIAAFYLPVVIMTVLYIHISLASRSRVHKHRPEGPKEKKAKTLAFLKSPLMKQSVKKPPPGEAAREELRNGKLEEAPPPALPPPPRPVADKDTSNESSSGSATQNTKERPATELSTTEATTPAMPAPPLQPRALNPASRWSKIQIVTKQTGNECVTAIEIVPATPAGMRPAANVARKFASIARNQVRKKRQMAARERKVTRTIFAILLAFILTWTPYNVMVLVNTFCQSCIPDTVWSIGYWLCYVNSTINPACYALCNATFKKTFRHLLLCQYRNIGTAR

[7] = target: T5, Muscarinic acetylcholine receptor M1 (Homo sapiens) (UniProt P11229); conditions: CHO, at 100 µM
T5 sequence (whole entry): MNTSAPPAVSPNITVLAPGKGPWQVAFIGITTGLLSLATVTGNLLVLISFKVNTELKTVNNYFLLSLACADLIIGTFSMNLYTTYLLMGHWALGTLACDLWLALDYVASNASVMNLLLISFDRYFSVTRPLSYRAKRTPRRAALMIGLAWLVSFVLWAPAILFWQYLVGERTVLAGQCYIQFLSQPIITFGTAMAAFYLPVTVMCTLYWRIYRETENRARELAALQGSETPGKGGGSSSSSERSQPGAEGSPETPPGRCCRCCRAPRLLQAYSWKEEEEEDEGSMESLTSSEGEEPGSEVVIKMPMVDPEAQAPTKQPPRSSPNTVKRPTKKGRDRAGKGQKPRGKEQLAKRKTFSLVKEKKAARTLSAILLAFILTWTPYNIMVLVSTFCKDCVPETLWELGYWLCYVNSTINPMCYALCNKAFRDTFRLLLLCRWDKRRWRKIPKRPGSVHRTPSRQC

Compound O=C(OC1CN2CCC1CC2)N(CCc1ccc(F)cc1)c1ccccc1 (racemic) has a Ki [1] of 13 nM, a Ki [2] of 1.8 nM and an Imax [3] of 99.8%. The Ratio Ki (Homo sapiens [4]) was 1.1, the Ratio Ki (Homo sapiens [5]) was 5 and the Imax [6] was 99.8%. For the same compound, the Imax [7] was 99.9%.
